The values below come from ChEMBL document CHEMBL3232877, “Synthesis and activity of tumor-homing peptide iRGD and histone deacetylase inhibitor valproic acid conjugate” (2014).

Positions of bridges follow the written chain, without caps; N, C: chain ends. Residues, ends and D or L forms follow the SMILES beside them. *: point of attachment. Pentanoyl(2-Pr) = CCCC(CCC)C(=O)*

Common to all, as to format: functional
Experiment [1] has as its system DU-145. Kind of experiment: Cytotoxicity against human DU145 cells assessed viable cells at 0.5 mM after 72 hrs by CCK-8 assay (reference value: 99.97 +/- 0.84 %). The method, boiled down:
(§1)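 DU-145 cells exposed 72 h to drug or drug equivalent at 0.5 mM or 1.5 mM. Viable cells read by CCK-8, absorbance 450 nm (630 nm reference). Viability % = treated viable cells / mean of untreated group (set 100%); reported as mean ± SEM; one-way ANOVA with Tukey test.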
In general terms: Formazan colour is commonly taken as a measure of viable cells.

For experiment [2], the system named is DU-145. The experiment can be described thus: Cytotoxicity against human DU145 cells assessed viable cells at 1.5 mM after 72 hrs by CCK-8 assay (reference value: 100.00 +/- 2.47 %). The method, boiled down:
as §1

In experiment [3] the test system is DU-145. The experiment can be described thus: Cell cycle arrest in human DU145 cells assessed as accumulation of cells at G2 phase at 1.5 mM after 24 hrs by flow cytometry (reference value: 22.1 %).
The test system of experiment [4] is DU-145. Kind of experiment: Cell cycle arrest in human DU145 cells assessed as accumulation of cells at G1 phase at 1.5 mM after 24 hrs by flow cytometry (Rvb =64.7 %).

With `CCCC(CCC)C(=O)NCC(=O)N[C@@H](Cc1ccccc1)C(=O)N[C@@H](CC(C)C)C(=O)NCC(=O)N[C@H]1CSSC[C@@H](C(N)=O)NC(=O)[C@H](CC(=O)O)NC(=O)[C@@H]2CCCN2C(=O)CNC(=O)[C@H](CCCCN)NC(=O)[C@H](CC(=O)O)NC(=O)CNC(=O)[C@H](CCCNC(=N)N)NC1=O` ({Pentanoyl(2-Pr)}-GFLGCRGDKGPDC-NH2; disulfide 5-13), the Activity in the experiment on DU-145 [1] worked out at 69.3%; in the experiment with DU-145 [2] it was 38.96%; in the experiment on DU-145 [3], 15.7%; in the experiment on DU-145 [4], 76.3%.
For `CC(C)C[C@H](NC(=O)[C@H](Cc1ccccc1)NC(=O)CN)C(=O)NCC(=O)N[C@H]1CSSC[C@@H](C(N)=O)NC(=O)[C@H](CC(=O)O)NC(=O)[C@@H]2CCCN2C(=O)CNC(=O)[C@H](CCCCN)NC(=O)[C@H](CC(=O)O)NC(=O)CNC(=O)[C@H](CCCNC(=N)N)NC1=O` (H-GFLGCRGDKGPDC-NH2; disulfide 5-13) the same measures were 70.52%, 58.67%, 17.7% and 73.7%.
Take `CCCC(CCC)C(=O)O` [VALPROIC ACID]: the Activity in the experiment with DU-145 [1] came out at 99.56%; in the experiment on DU-145 [2], 79.87%; in the experiment on DU-145 [3] it was 25.8%; in the experiment with DU-145 [4], 62.5%.
